# Active and inactive are the calls of the source. No cut-off for these calls is given here.
# System: MCF7
# Assay: Growth inhibition of human MCF7 cells at 10 uM after 48 hrs by fluorescein diacetate cell viability assay relative to 4-HPR
# Assay type: functional
# How it was run: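 MCF-7 human breast cancer cells received a single dose at a final 10−5M, with vehicle at 0.2% ethanol. Live cells were counted 48 hrs later by fluorescein diacetate viability assay. Activity was scored on a +/++/+++ scale against 4-HPR.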
row,SMILES,Activity
1,CC1=C(/C=C/C(C)=C/C=C/C(C)=C/C(=O)Nc2cc(Cl)ccc2O)C(C)(C)CCC1,>=50%
2,CC1=C(/C=C/C(C)=C/C=C/C(C)=C/C(=O)Nc2ccc(C)cc2O)C(C)(C)CCC1,>=50%
3,CC1=C(/C=C/C(C)=C/C=C/C(C)=C/C(=O)Nc2ccc(O)c(Cl)c2)C(C)(C)CCC1,>=50%
4,CC1=C(/C=C/C(C)=C/C=C/C(C)=C/C(=O)Nc2ccc(Cl)c(Cl)c2)C(C)(C)CCC1,>=25%
5,CC1=C(/C=C/C(C)=C/C=C/C(C)=C/C(=O)Nc2cccc(CO)c2)C(C)(C)CCC1,>=25%
6,COC(=O)c1cc(NC(=O)/C=C(C)/C=C/C=C(C)/C=C/C2=C(C)CCCC2(C)C)ccc1O,>=25%
7,CC1=C(/C=C/C(C)=C/C=C/C(C)=C/C(=O)Nc2ccc(O)cc2)C(C)(C)CCC1 [FENRETINIDE],>=100%
8,COC(=O)c1ccc(NC(=O)/C=C(C)/C=C/C=C(C)/C=C/C2=C(C)CCCC2(C)C)c(O)c1,>=25%
9,CC1=C(/C=C/C(C)=C/C=C/C(C)=C/C(=O)Nc2ccc(N)cc2)C(C)(C)CCC1,>=50%
10,CC1=C(/C=C/C(C)=C/C=C/C(C)=C/C(=O)Nc2ccc(C)c(O)c2)C(C)(C)CCC1,>=100%
11,CC1=C(/C=C/C(C)=C/C=C/C(C)=C/C(=O)Nc2ccc([N+](=O)[O-])cc2O)C(C)(C)CCC1,>=100%
12,CC1=C(/C=C/C(C)=C/C=C/C(C)=C/C(=O)Nc2ccccc2)C(C)(C)CCC1,>=25%
13,CC1=C(/C=C/C(C)=C/C=C/C(C)=C/C(=O)Nc2ccc(Cl)cc2)C(C)(C)CCC1,>=25%
14,CC1=C(/C=C/C(C)=C/C=C/C(C)=C/C(=O)Nc2cc([N+](=O)[O-])ccc2O)C(C)(C)CCC1,>=25%
15,COc1ccc(NC(=O)/C=C(C)/C=C/C=C(C)/C=C/C2=C(C)CCCC2(C)C)cc1,>=25%
16,CC1=C(/C=C/C(C)=C/C=C/C(C)=C/C(=O)N(C)c2ccc(O)cc2)C(C)(C)CCC1,>=25%
17,CC1=C(/C=C/C(C)=C/C=C/C(C)=C/C(=O)Nc2ccccc2C(=O)O)C(C)(C)CCC1,>=25%

# System: MCF7
# Assay: Induction of apoptosis in human MCF7 cells at 10 uM after 48 hrs by TUNEL assay relative to 4-HPR
# Assay type: functional, cell-based
# How it was run: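 MCF-7 cells received a single dose at 10−5M, with vehicle as control. After 48 hr the % of TUNEL-labeled cells was scored. Values are means (+SEM) of three independent cell culture experiments, compared with standard 4-HPR.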
row,SMILES,Activity
1,COC(=O)c1ccc(NC(=O)/C=C(C)/C=C/C=C(C)/C=C/C2=C(C)CCCC2(C)C)c(O)c1,Active
2,CC1=C(/C=C/C(C)=C/C=C/C(C)=C/C(=O)Nc2ccc(C)c(O)c2)C(C)(C)CCC1,Active
3,CC1=C(/C=C/C(C)=C/C=C/C(C)=C/C(=O)Nc2ccc([N+](=O)[O-])cc2O)C(C)(C)CCC1,Active

# From ChEMBL document CHEMBL1138424, “Solid phase-assisted synthesis and screening of a small library of N-(4-hydroxyphenyl)retinamide (4-HPR) analogs” (2007)
